An excerpt weighted towards active compounds, which were near 4% of everything screened.
UPR XBP1 act = adaptive UPR (XBP1) activation; 330,000 compounds, 0.33% hits; activation, % at 20 µM; CHO-XBP1 luciferase reporter, IRE1-XBP1 UPR activation, luminescence; percent of tunicamycin response, DMSO as zero;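 active = versus positive control, 20 µM dose yields 30% or more activation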
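Material: CHO cell line with stable XBP1 luciferase reporter; buffer or medium: F12 medium containing 10% fetal bovine serum; compound: single point, 20 µM final compound, 1% DMSO; incubation: 6 h treatment, 37 °C; measured by: glow luminescence from Steady-Glo reagent; evaluation: activation, % of tunicamycin; control set: tunicamycin high, DMSO low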
Exocytosis inh = lytic granule exocytosis inhibition | inhibition, % at 10 µM | 360,000 compounds, 0.66% hits | TALL-104 LAMP-1 surface exposure, flow cytometry; cells stimulated with thapsigargin and PMA | AID 651702;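 active = inhibition above about 55%, limit read from the data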
CHOP UPR activ = activators of apoptotic arm of unfolded protein response (CHOP); CHO-CHOP luciferase reporter, UPR activation, luminescence; percent of tunicamycin response over DMSO baseline; activation, % at 10 µM; 330,000 compounds, 0.34% hits;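 active = at 10 µM dose, activation of 40% or more, normalized to positive control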
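Assay system: CHO-CHOP cells, stable luciferase reporter of PERK-eIF2a-CHOP signalling / Buffer or medium: F12 plus 10% serum / Compound dosing: one dose, 10 µM in 0.5% DMSO / Times: 6 h compound treatment, 37 °C / Technique: luciferase luminescence / Read-out: % reporter activation, DMSO baseline versus tunicamycin full activation / Benchmarks: tunicamycin and DMSO controls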
Mdm2-MdmX inh = disrupts the human Mdm2-MdmX interaction | SaOS-2 split-luciferase Mdm2/MdmX complementation, luminescence | inhibition, % at 8 µM | 330,000 compounds, 3% hits;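 active = inhibition of at least 50% at 8 µM in the primary screen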
ABHD5 PLIN5 PPI = blocks binding of human ABHD5 to perilipin-5; Q00G26+Q8WTS1; Split G. princeps luciferase complementation, luminescence, 4 h; inhibition, % at 4 µM; 360,000 compounds, 0.78% hits; AID 602281;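 active = inhibition above the mean inhibition across every tested compound plus 3 SD, cut at about 22% in these data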
Target sequence (Q00G26 whole entry, looked up): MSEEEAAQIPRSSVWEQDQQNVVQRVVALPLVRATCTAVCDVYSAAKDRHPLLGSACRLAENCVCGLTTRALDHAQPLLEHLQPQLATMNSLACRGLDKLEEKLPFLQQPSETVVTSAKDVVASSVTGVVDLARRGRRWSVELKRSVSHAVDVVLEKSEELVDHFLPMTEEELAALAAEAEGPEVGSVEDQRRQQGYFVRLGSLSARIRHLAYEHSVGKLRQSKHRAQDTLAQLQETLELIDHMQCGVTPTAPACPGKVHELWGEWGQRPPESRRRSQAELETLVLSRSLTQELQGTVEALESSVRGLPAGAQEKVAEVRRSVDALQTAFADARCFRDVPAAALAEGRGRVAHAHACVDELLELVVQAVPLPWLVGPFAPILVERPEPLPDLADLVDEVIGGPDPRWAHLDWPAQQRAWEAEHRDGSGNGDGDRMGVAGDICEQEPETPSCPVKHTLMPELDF
Target sequence (Q8WTS1 whole entry, looked up): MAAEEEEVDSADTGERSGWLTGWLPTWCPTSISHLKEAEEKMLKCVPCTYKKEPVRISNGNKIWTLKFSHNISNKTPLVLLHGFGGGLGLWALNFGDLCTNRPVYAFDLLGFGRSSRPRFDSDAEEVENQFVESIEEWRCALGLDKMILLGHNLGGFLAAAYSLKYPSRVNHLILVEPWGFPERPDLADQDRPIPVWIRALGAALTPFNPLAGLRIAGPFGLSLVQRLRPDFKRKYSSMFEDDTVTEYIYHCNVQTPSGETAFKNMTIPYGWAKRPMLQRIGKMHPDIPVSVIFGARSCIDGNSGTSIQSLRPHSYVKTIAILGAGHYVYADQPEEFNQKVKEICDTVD
ABHD5 PLIN5 conf = confirmation of human ABHD5-PLIN5 interaction inhibitors. shares compounds with ABHD5 PLIN5 PPI. biochemical ABHD5-PLIN5 interaction, luminescence. inhibition, % at 4 µM. 2,200 compounds, 67% hits; in the data active = inhibition above about 23%
HNF4 split-luc = HNF4 split-luciferase signal hit, counter-screen | shares compounds with ABHD5 PLIN5 PPI | HNF4 dimerization, luminescence, biochemical | inhibition, % at 4 µM | 2,200 compounds, 77% hits | AID 651674;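 active = mean inhibition across replicate wells exceeding the computed hit threshold, cut at about 13% in these data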;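 also: light from luciferase halves that rejoin when HNF4 fusion proteins dimerize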
Hits are given with their value; - = inactive; . = not tested or not shown.

SMILES	UPR XBP1 act	Exocytosis inh	CHOP UPR activ	Mdm2-MdmX inh	ABHD5 PLIN5 PPI	ABHD5 PLIN5 conf	HNF4 split-luc
CCCCn1c(=NC(=O)c2cccnc2)c(C(=O)OCC)cc2c(=O)n3ccccc3nc21	.	-	.	.	-	.	.
CC(=O)c1cccc(OCc2cc(C(=O)N(C)CCC3CCOCC3)no2)c1	-	-	-	-	-	.	.
COc1cccc(N=C2C(=O)N3CCCc4cccc2c43)c1	-	-	-	-	-	.	.
CN(C)CCCO[C@@H]1[C@H]2OC(C)(C)O[C@H]2O[C@@H]1[C@H](O)CO	-	-	-	-	-	.	.
O=C(Nc1cc(S(=O)(=O)N2CCOCC2)ccc1N1CCCC1)C1CC1	-	-	-	-	-	.	.
CCCN1C(=O)S/C(=C/c2ccc(N3CCOCC3)o2)C1=O	-	-	-	-	83	32	93
Cc1cc(C)c(C)c(S(=O)(=O)NCC(=O)NCc2ccco2)c1C	-	-	-	-	-	.	.
COC(=O)c1nc(NC(=O)C(C)C)n[nH]1	-	-	-	-	-	.	.
Cc1ccc(-c2nc(C)sc2CC(=O)NCc2ccco2)cc1	.	-	.	.	27	27	33
O=C(c1ccc(F)cc1)C1CCN(C(=O)c2c(F)cccc2F)CC1	-	-	-	-	-	.	.
Oc1ccccc1-c1nc(NCc2ccco2)c2ccccc2n1	-	-	-	-	-	.	.
O=C(O)c1ccc(/C=C2\COc3ccccc3C2=O)cc1	-	-	-	-	32	84	78
CCOc1ccc(NC(=O)CN(C)C(=O)C2CC(=O)N(Cc3ccco3)C2)cc1OCC (configuration not stated)	-	-	-	-	23	29	24
CN(C)CCCNCCCNC(=O)c1ccncc1	-	-	-	-	-	.	.
N#CC1=C(Nc2ccccc2)SC=C(c2ccc(Br)cc2)N=C1N1CCOCC1	-	-	-	-	-	.	.
O=C(COC(=O)c1cc(S(=O)(=O)N2CCc3ccccc3C2)ccc1Cl)NCc1ccco1	-	-	-	-	28	45	59
COC(=O)[C@@]1(Cc2ccc(F)cc2)[C@H]2c3cc(C(=O)N(C)C)n(CCCNc4ncc(C(F)(F)F)cc4Cl)c3C[C@H]2CN1C(=O)c1ccccc1	.	-	.	.	25	-	-
COC(=O)c1ccc2nc(C)cc(Nc3ccccc3C)c2c1	-	-	-	-	-	.	.
COc1ccc(-c2cc(C(=O)N(C)Cc3cccc(OC)c3OC)c3ccccc3n2)cc1OC	-	-	-	-	-	.	.
Cc1ccc(Oc2ccccc2/C=C2\SC(=O)N(C)C2=O)cc1	-	-	-	-	-	.	.
COC(=O)c1c(-c2cccc(C)c2)csc1NC(=O)C1CCCO1 (configuration not stated)	-	-	-	-	-	.	.
O=C(NCc1ccc(OC(F)(F)F)cc1)C1CC(c2cccc(F)c2)=NO1 (configuration not stated)	-	-	-	-	-	.	.
CCOC(=O)C1(C(=O)OCC)COC(=O)C1CN1Cc2cc3ccccc3nc2C1 (configuration not stated)	.	-	.	.	46	29	89
CCCCCc1cc(=O)oc2c(C(CCN3CCN(c4ccccc4)CC3)c3ccc4c(c3)OCO4)c(OC)cc(OC)c12 (configuration not stated)	-	-	-	-	-	.	.
O=C(C1CCCCC1)N1CCN(c2nc(-c3ccc(F)cc3)cs2)CC1	-	-	-	-	-	.	.
SMILES	UPR XBP1 act	Exocytosis inh	CHOP UPR activ	Mdm2-MdmX inh	ABHD5 PLIN5 PPI	ABHD5 PLIN5 conf	HNF4 split-luc
Cc1cccc(NC(=O)CCCN2C(=O)C(c3ccccc3)Oc3cccnc32)c1C (configuration not stated)	-	-	-	-	-	.	.
Cn1cccc1/C=N\NC(=O)c1cncc(Br)c1	-	-	-	-	-	.	.
O=C(C1=C[C@H](C2CCCCC2)C[C@H](OCCCCO)O1)N1CCOCC1	-	-	-	-	-	.	.
Cc1cc2oc(=O)sc2cc1NS(=O)(=O)c1ccccc1	-	-	-	-	39	-	-
CCCCOc1[nH]c2nc(-c3ccco3)n(Cc3ccco3)c(=N)c2c1C#N	-	-	-	-	48	25	47
COc1ccccc1-c1ncn(Cc2cccc(-c3ccccc3)c2)c1-c1ccco1	.	-	.	.	25	22	37
O=C(Cn1c(=O)n(Cc2ccco2)c(=O)c2c3c(sc21)CCCC3)Nc1ccccc1	-	-	-	-	52.6	23.7	-
COC1=C(OC)C(=O)C(Sc2ccc3ccccc3c2)=CC1=O	.	86	.	.	81	72	104
Cc1ccc(NC(=O)c2cc(N3C(=O)C=CC3=O)ccc2N2CCOCC2)cc1	.	-	.	.	29	51	98
Cc1cc2c(c(=O)n1Cc1ccco1)C(c1cccnc1)C(C#N)=C(N)O2 (configuration not stated)	-	-	-	-	42	-	24
Cc1cc(C(=O)NNC(=O)/C=C/c2ccco2)c(C)o1	-	-	-	-	42	66	49
CC(C)(C)N1C(=O)[C@H]2[C@@H](c3ccc(Br)cc3)N3C(=O)N(c4cccc(F)c4)C(=O)[C@@]3(Cc3ccccc3)[C@H]2C1=O	-	-	-	-	-	.	.
CCN1C/C(=C/c2cccc([N+](=O)[O-])c2)C(=O)/C(=C/c2cccc([N+](=O)[O-])c2)C1	.	64	.	.	40	102	97
CCCC(=O)Nc1nnc(S(=O)(=O)N(C)Cc2ccco2)s1	-	-	-	-	41	30	56
Cc1nnc(SC(C)C(=O)Nc2ncc(Cl)cc2Cl)n1Cc1ccccc1 (configuration not stated)	-	-	-	-	57	-	-
COc1ccc(/C=C/C(=O)c2c(O)c(OC)c3occc3c2OC)cc1	.	-	.	.	49	79	65
CC(=O)c1ccc2noc(-c3ccccc3)c2c1	-	-	-	-	28.0	30.8	49.5
CCc1nc2c(sc3nc4c(cc32)COC(C)(C)C4)c(=O)n1Cc1ccco1	-	-	-	-	28	-	36
COc1cc(C=C2C(=O)C=CC2=O)ccc1O	.	83	.	.	99	94	108
NCCN=C1NS(=O)(=O)c2ccccc21	-	-	-	-	-	.	.
O=c1c(C(c2ccccc2)c2c(O)nc3n(c2=O)CCS3)c(O)nc2n1CCS2	-	-	-	-	25	56	59
Cc1ccc2c(=O)cc(C(F)F)oc2c1	-	-	-	-	-	.	.
Nc1sccc1C(=O)NCc1ccccc1	.	-	.	.	36	-	49

Bioassay records (PubChem)
